The source made the active and inactive calls. Unless noted, no stated cut-off is given here; in the data, active means inhibition above about 30%; inactive means the rest.
Key:
[1] = reduced viability of SK-BR-3 breast cancer cells – cell-based, 24 h, human, pilot screen (AID 572;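 active means viability at or below 10% of carrier control in both of two separate runs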;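 further: compound exposure lasted between 18 and 24 h rather than exactly 24 h; 100% = carrier-treated control wells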); conditions: SK-BR-3 viability, CellTiter-Glo luminescence, at 10 µM, stronger effect = lower value
[2] = HUVEC growth inhibition – cell-based, human, primary screen (AID 575;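 active means viability at or below 30% in both replicate assays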;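 further: 100% = median of untreated cell wells with 0.1% DMSO on each plate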); conditions: HUVEC proliferation, CellTiter-Glo luminescence, 72 h; at 10 µM; stronger effect = lower value
How it was run: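 Test system: HUVEC primary cells. Quantity: 1250 endothelial cells in each well. Dosing: single-point 10 µM, DMSO 0.1% final. Incubation: 72 h treatment at 37 °C. Measured by: CTG luminescence. Control set: DMSO cell controls and MePR drug controls. Plate: collagen-coated 384-well format.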

[3] = H69AR cell proliferation blockers – human, duplicate replicates, primary screen (AID 580;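 active means viability at or under a set limit in both replicates, limit being median viability minus 3 SD, cut at about 48% in these data, passing the limit was not always enough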;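 further: 100% = mean luminescence of untreated wells and 0% = no signal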); conditions: H69AR lung tumor cells viability, ATP luminescence, 72 h; at 10 µM; stronger effect = lower value
[4] = MRP1 drug-resistance reversers in H69AR cells – cell-based, doxorubicin co-treatment, pilot screen (AID 601;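 active means viability loss from added drug above about 55%, and viability with drug at most 40%, in both replicates, limit read from the data, passing the limit was not always enough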); conditions: CellTiter-Glo, 72 h, at 10 µM; for differential viability (reversal): stronger effect = higher value
[5] = yeast transport mutant growth inhibition pilot in 384-well plates, post-Golgi transport modulator project (AID 636; in the data active means inhibition above about 31%); conditions: absorbance 615 nm, about 18 h, stronger effect = higher value
[6] = growth suppression of yeast trafficking mutant, preliminary HTS, modulators of trafficking downstream of Golgi apparatus project, 1536-format plate, OD 615 nm (AID 637); conditions: yeast transport mutant growth, absorbance 615 nm, 18 h; stronger effect = higher value
[7] = H69AR cells + 2 uM doxorubicin, measured here: viability with 2 uM doxorubicin, stronger effect = lower value
[8] = H69AR cells, compound alone cytotoxicity

Row | Compound | viability [1] | viability [2] | viability [3] | differential viability (reversal) ([4]; H69AR cells + 2 uM doxorubicin) | viability [4, 7] | viability [4, 8] | inhibition [5] | inhibition [6]
1 | COCCCC/C(=N\OCCN)c1ccc(C(F)(F)F)cc1 | 84% (inactive) | 55.7% (inactive) | 104% (inactive) | 20% (inactive) | 83.9% | 104% | -0.91% (inactive) | -6.83% (inactive)
2 | C=CCC1(O)C(=O)Nc2ccccc21 (stereo unspecified) | 93% (inactive) | 108% (inactive) | 98.2% (inactive) | 18.9% (inactive) | 79.4% | 98.2% | -5.2% (inactive) | 1.82% (inactive)
3 | CCOC(=O)c1ccc(NC(=O)CCc2nc(-c3ccc(C)cc3)no2)cc1 | 85% (inactive) | 38% (inactive) | 94.3% (inactive) | 5.47% (inactive) | 88.8% | 94.3% | -3.29% (inactive) | 3.93% (inactive)
4 | Cc1nc(SCC(=O)Nc2cc(C)on2)c2c3c(sc2n1)CCCC3 | 66.5% (inactive) | 78.5% (inactive) | 30.4% (active) | 6.21% (inactive) | 24.2% | 30.4% | -2.97% (inactive) | -1.11% (inactive)
5 | CCN(CC)CCNC(=O)c1ccc(N2CCCCC2)c(NS(=O)(=O)c2ccc(C)cc2)c1 | 81% (inactive) | 18.5% (active) | 76.6% (inactive) | 2.53% (inactive) | 74.1% | 76.6% | -6.13% (inactive) | 7.21% (inactive)
6 | CC1(C)NC(=O)N(CC(O)CN2CCCC2)C1=O (stereo unspecified) | 96% (inactive) | 103% (inactive) | 97.2% (inactive) | 2.99% (inactive) | 94.2% | 97.2% | 0.13% (inactive) | -2.79% (inactive)
7 | Cn1c(Cl)cnc1C1CC(=O)c2cc(Cl)ccc2O1 (stereo unspecified) | 112% (inactive) | 15.5% (active) | 2.09% (active) | 0.045% (inactive) | 2.04% | 2.09% | -4.46% (inactive) | 3.64% (inactive)
8 | COC(=O)Cn1c(CCS(=O)(=O)c2ccc(C)cc2)nc2ccccc21 | 99% (inactive) | 96.5% (inactive) | 76.4% (inactive) | 6.58% (inactive) | 69.8% | 76.4% | -0.91% (inactive) | -1.64% (inactive)
9 | Cc1cccc(N2C(=O)CC(N(C(=O)c3ccco3)c3cccc(C)c3)C2=O)c1 (stereo unspecified) | 104% (inactive) | 98.8% (inactive) | 98.5% (inactive) | -3.33% (inactive) | 102% | 98.5% | 0% (inactive) | 6.13% (inactive)
10 | CCN(CC)CCOC(=O)C1(C2CCCCC2)CCCCC1 | 114% (inactive) | 72.7% (inactive) | 86.3% (inactive) | 3.1% (inactive) | 83.2% | 86.3% | -2.6% (inactive) | -3.33% (inactive)
11 | COCC(=O)N(C)c1nnc(-c2ccccn2)s1 | 83% (inactive) | 111% (inactive) | 105% (inactive) | 13.6% (inactive) | 91.3% | 105% | -2.57% (inactive) | -1.09% (inactive)
12 | CN1CCN(C(=O)NC2CCCN2S(=O)(=O)c2ccc(Cl)cc2)CC1 (stereo unspecified) | 100% (inactive) | 96.4% (inactive) | 88.9% (inactive) | -0.73% (inactive) | 89.6% | 88.9% | -1.1% (inactive) | -4.68% (inactive)

Reference: PubChem BioAssay
